We go through 1 compound from ChEMBL document CHEMBL4387709, “Discovery of Quinoline Analogues as Potent Antivirals against Enterovirus D68 (EV-D68)” (J Med Chem, 2019).

Each structure is given as a SMILES string. Active and inactive are the calls of the source. No cut-off for these calls is given here.

For orientation: EC50 means the concentration that produces a half-maximal response. In general, CC50 refers to the concentration that lowers cell viability or growth by half. Read a high CC50 as lower toxicity to the cells.

Data set [1] is described as follows: Selectivity index, ratio of CC50 for human RD cells to EC50 for Enterovirus D68 US/KY/14-18953 infected in human RD cells. It counts as toxicity, cell-based. The settings on record: read-out: Ratio CC50/EC50.
The nature of data set [2]: Selectivity index, ratio of CC50 for human SH-SY5Y cells to EC50 for Enterovirus D68 US/MO/14-18947 infected in human SH-SY5Y cells. It counts as toxicity, cell-based. The settings on record: read-out: Ratio CC50/EC50. In outline:
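SH-SY5Y cells grown in 50% DMEM/50% F-12 with 10% FBS and 1% P/S to about 90% confluency, then infected at MOI about 1 in DMEM with 2% FBS and 30 mM MgCl2 at 33 °C. Compounds were added after 1 h. Neutral red staining was read at 540 nm after 3 days. CC50 came from uninfected cells under the same conditions. Values were triplicate dose-response fits, and SI = CC50/EC50.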

In data set [3] the test system is enterovirus D68. Briefly: Antiviral activity against Enterovirus D68 US/KY/14-18953 infected in human A172 cells assessed as inhibition of virus-induced cytopathic effect incubated for 5 mins under shaking condition and measured after 3 days by neutral red dye-based photometric method. It counts as functional, organism-based. The settings on record: Enterovirus D, US/KY/14-18953, A 172. In outline:
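A172 cells (DMEM, 10% FBS) grown ~90% confluent, infected with EV-D68 at ~MOI 0.3 in DMEM/2% FBS/30 mM MgCl2 and kept at 33 °C. P/S and compounds added 1 h later. Brief orbital shaking, then 3-day incubation. Neutral red staining with 540 nm absorbance. EC50 from best-fit dose-response curves in triplicate.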
For orientation: Damage to the host cells serves as the signal in cytopathic effect assays.

In data set [4] the test system is enterovirus D68. As to the kind of experiment: Antiviral activity against Enterovirus D68 US/MO/14-18949 infected in human RD cells assessed as inhibition of virus-induced cytopathic effect incubated for 5 mins under shaking condition and measured after 3 days by neutral red dye-based photometric method. It counts as functional, organism-based. The settings on record: Enterovirus D, US/MO/14-18949, RD. The method in brief:
(§1)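 RD cells seeded one day ahead to ~90% confluence, PBS (Mg/Ca) wash, infected at ~MOI 0.01 with EV-D68 in DMEM/2% FBS/30 mM MgCl2 at 33 °C, 5% CO2. Compounds and 1% P/S added after 1 h. Plates shaken ~5 min, held 3 days, viable cells stained with neutral red (66 µg/ml), A540 read. EC50 from dose-response fits, triplicates.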

Data set [5] has as its system enterovirus D68. Briefly: Antiviral activity against Enterovirus D68 US/KY/14-18953 infected in human SH-SY5Y cells assessed as inhibition of virus-induced cytopathic effect incubated for 5 mins under shaking condition and measured after 3 days by neutral red dye-based photometric method. It counts as functional, organism-based. The settings on record: Enterovirus D, US/KY/14-18953, SH-SY5Y. In outline:
(§2)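 Virus at ~MOI 1 applied to SH-SY5Y cells (50% DMEM/50% F-12, 10% FBS) at ~90% confluence in DMEM/2% FBS/30 mM MgCl2 at 33 °C. Compounds added after 1 h with 1% P/S, shaken ~5 min, incubated 3 days. Viability read by neutral red uptake (A540). EC50 fitted from dose-response, triplicate.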

Data set [6] is described as follows: Selectivity index, ratio of CC50 for human RD cells to EC50 for Enterovirus D68 […] infected in human RD cells. It counts as toxicity, cell-based. The settings on record: read-out: Ratio CC50/EC50. In outline:
(§3)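 RD cells in DMEM with 10% FBS were infected at about 90% confluency at MOI about 0.01, giving full CPE by 3 days, in DMEM with 2% FBS and 30 mM MgCl2 at 33 °C. Compounds and P/S were added 1 h after infection. Viability was read by neutral red uptake (A540). CC50 came from uninfected cells. Means were from triplicates, and SI = CC50/EC50.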

Data set [7] is described as follows: Selectivity index, ratio of CC50 for human A172 cells to EC50 for Enterovirus D68 US/KY/14-18953 infected in human A172 cells. It counts as toxicity, cell-based. The settings on record: read-out: Ratio CC50/EC50. The method in brief:
(§4)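 A172 cells kept in DMEM with 10% FBS and 1% P/S, grown to about 90% confluency, then infected at MOI about 0.3 in DMEM with 2% FBS and 30 mM MgCl2 at 33 °C. After 1 h, P/S and compounds were added. Viable cells were stained with neutral red after 3 days (A540). CC50 came from the same assay without virus. EC50 and CC50 were fitted from triplicate dose-response data, and SI = CC50/EC50.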

The next data set has as its system HeLa. As to the kind of experiment: Cytotoxicity against human HeLa cells after 3 days by neutral red dye-based photometric method. It counts as cell-based. The settings on record: 72 h. In outline:
(§5)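 Uninfected cells run as in the CPE assay (33 °C, 3 days, same media) with compound. Viability by neutral red staining and 540 nm absorbance. CC50 from dose-response curves, triplicate experiments.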

The next data set relates to RD. Briefly: Inhibition of 2C protein in Enterovirus D68 US/KY/14-18953 infected in human RD cells assessed as reduction of VP1 expression at 1 uM measured at 9 hrs post infection by DAPI-staining based microscopy. It counts as cell-based. The method in brief:
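Fixed at 9 hpi (4% formaldehyde), 0.2% Triton X-100 permeabilized, blocked with 10% bovine serum. Stained with rabbit anti-VP1 plus Alexa-488 secondary, nuclei with 300 nM DAPI. Confocal microscopy.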

Data set [8] deals with enterovirus D68. Briefly: Antiviral activity against Enterovirus D68 US/MO/14-18947 infected in human SH-SY5Y cells assessed as inhibition of virus-induced cytopathic effect incubated for 5 mins under shaking condition and measured after 3 days by neutral red dye-based photometric method. The settings on record: Enterovirus D, US/MO/14-18947, SH-SY5Y. It counts as functional, organism-based. The method in brief:
as §2

Data set [9] has as its system enterovirus D68. Briefly: Antiviral activity against Enterovirus D68 US/MO/14-18947 infected in human RD cells assessed as inhibition of virus-induced cytopathic effect incubated for 5 mins under shaking condition and measured after 3 days by neutral red dye-based photometric method. It counts as functional, organism-based. The settings on record: Enterovirus D, US/MO/14-18947, RD. The method in brief: as §1

Data set [10] can be described thus: Selectivity index, ratio of CC50 for human RD cells to EC50 for Enterovirus D68 US/MO/14-18947 infected in human RD cells. It counts as toxicity, cell-based. The settings on record: read-out: Ratio CC50/EC50.
The nature of data set [11]: Selectivity index, ratio of CC50 for human RD cells to EC50 for Enterovirus D68 US/IL/14-18956 infected in human RD cells. The settings on record: read-out: Ratio CC50/EC50. It counts as toxicity, cell-based. The method in brief: as §3
The nature of data set [12]: Selectivity index, ratio of CC50 for human A172 cells to EC50 for Enterovirus D68 US/MO/14-18947 infected in human A172 cells. It counts as toxicity, cell-based. The settings on record: read-out: Ratio CC50/EC50. In outline: as §4
A short description of data set [13]: Selectivity index, ratio of CC50 for human RD cells to EC50 for Enterovirus D68 US/MO/14-18949 infected in RD human cells. It counts as toxicity, cell-based. The settings on record: read-out: Ratio CC50/EC50.
For the next data set, the system named is A 172. Briefly: Cytotoxicity against human A172 cells after 3 days by neutral red dye-based photometric method. It counts as cell-based. The settings on record: a 172, 72 h. In outline: as §5
Data set [14] concerns enterovirus D68. As to the kind of experiment: Antiviral activity against Enterovirus D68 US/IL/14-18956 infected in human RD cells assessed as inhibition of virus-induced cytopathic effect incubated for 5 mins under shaking condition and measured after 3 days by neutral red dye-based photometric method. It counts as functional, organism-based. The settings on record: Enterovirus D, US/IL/14-18956, RD. In outline:
as §1

Data set [15] concerns enterovirus D68. Briefly: Antiviral activity against Enterovirus D68 US/KY/14-18953 infected in human RD cells assessed as inhibition of virus-induced cytopathic effect incubated for 5 mins under shaking condition and measured after 3 days by neutral red dye-based photometric method. It counts as functional, organism-based. The settings on record: Enterovirus D, US/KY/14-18953, RD. In outline: as §1

Regarding `O=C(NCCN1CCCC1)c1cc(-c2cccs2)nc2ccccc12`, the selectivity ratio in data set [1] was 667; in data set [2] it was 4660; in data set [6], 571; in data set [7], 1310; in data set [10], 667; in [11], 800. Besides, the values for the selectivity ratio in data set [12] and in data set [13] were 327 and 800, respectively. Further, the EC50 in the data set with enterovirus D68 [3] stood at 50 nM; in the data set on enterovirus D68 [4], 50 nM; with enterovirus D68 [5] it was 100 nM; with enterovirus D68 [8] it was 20 nM; in the data set on enterovirus D68 [9] it was 60 nM; with enterovirus D68 [14] it was 50 nM. Further, the EC50 in the data set with enterovirus D68 [15] stood at 60 nM. The values for the CC50 in the data set on HeLa and in the data set on A 172 were 41700 nM and 65400 nM, respectively. In addition, the inhibition entry in the data set on RD is “Active”.
